Residues, ends and D or L forms follow the SMILES beside them.
What was measured:
purified human αIIbβ3 = purified human αIIbβ3 (Homo sapiens, UniProt P05106+P08514); assay type: binding; settings: for average binding affinity constant (Kb), Kb = kon/koff: two-dimensional affinity calculated from kon and koff, Mn2+-activated αIIbβ3
Outline: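 Peptides covalently coupled to amine-functionalized latex beads. Purified human αIIbβ3, Mn2+-activated, immobilized for 2 h at 4 °C on glutaraldehyde-activated, polyacrylamide-coated 5-μm silica pedestals. At room temperature, the laser-trapped bead oscillated at 10 Hz (0.8 μm peak-to-peak, 2000 pN/s) against the pedestal for set contact times T. Binding probability versus T was fitted kinetically; αIIbβ3 density ~3000 molecules/μm² gave kon; Kb = 1/Kd = kon/koff.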

αIIbβ3 = settings: based on a theoretical model; ref 49 (Dutta et al.); cited from earlier work
[1] = target: integrin αIIbβ3 headpiece (Homo sapiens) (UniProt P08514); settings: cited from earlier work

Chain of fibrinogen (P02671 36-866): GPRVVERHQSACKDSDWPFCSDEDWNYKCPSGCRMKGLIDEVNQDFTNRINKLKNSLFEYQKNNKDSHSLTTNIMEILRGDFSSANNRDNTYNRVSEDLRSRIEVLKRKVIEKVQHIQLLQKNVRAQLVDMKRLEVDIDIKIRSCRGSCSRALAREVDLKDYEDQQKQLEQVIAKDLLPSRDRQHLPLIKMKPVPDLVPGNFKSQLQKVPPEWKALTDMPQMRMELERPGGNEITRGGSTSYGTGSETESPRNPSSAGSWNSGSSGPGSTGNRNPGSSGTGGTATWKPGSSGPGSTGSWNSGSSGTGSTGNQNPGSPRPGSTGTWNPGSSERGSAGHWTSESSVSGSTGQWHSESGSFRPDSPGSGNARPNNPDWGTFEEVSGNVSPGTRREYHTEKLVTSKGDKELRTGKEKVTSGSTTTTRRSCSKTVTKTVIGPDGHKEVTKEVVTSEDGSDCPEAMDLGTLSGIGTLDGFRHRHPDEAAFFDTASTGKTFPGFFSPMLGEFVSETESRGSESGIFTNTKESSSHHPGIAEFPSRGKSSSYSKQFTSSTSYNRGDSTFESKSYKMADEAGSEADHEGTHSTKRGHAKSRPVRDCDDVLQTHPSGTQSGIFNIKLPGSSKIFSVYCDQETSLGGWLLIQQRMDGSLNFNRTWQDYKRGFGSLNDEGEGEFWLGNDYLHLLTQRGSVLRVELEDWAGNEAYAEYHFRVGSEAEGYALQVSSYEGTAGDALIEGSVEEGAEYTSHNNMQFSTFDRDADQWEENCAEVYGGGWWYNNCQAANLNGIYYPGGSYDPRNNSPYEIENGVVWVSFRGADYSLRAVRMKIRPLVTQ
Chain of fibrinogen (P02675 45-491, further chain): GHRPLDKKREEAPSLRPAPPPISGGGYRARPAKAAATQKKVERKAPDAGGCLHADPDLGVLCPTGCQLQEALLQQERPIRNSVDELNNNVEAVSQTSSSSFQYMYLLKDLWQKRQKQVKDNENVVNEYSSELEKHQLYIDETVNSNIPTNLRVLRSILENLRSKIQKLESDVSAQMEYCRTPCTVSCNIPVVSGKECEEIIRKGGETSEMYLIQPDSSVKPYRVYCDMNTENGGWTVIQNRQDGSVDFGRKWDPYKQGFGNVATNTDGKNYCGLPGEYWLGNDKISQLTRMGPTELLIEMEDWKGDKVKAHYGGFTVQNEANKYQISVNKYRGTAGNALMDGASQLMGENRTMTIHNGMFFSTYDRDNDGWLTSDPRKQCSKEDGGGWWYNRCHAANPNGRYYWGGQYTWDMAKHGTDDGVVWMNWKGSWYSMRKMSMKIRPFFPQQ
Chain of fibrinogen (P02679 27-453, further chain): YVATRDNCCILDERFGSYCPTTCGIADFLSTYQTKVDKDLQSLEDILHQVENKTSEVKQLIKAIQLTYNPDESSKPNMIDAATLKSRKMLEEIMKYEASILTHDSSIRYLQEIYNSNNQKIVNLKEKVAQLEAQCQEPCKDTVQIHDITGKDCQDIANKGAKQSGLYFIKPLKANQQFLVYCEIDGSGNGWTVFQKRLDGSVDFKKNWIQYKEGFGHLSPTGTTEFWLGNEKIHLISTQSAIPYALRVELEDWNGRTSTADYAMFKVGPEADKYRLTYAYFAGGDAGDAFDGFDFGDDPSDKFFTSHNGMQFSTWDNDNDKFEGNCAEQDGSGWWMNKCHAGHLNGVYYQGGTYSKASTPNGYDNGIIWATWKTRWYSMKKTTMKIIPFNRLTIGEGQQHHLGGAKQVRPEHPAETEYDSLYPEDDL

Compound: CC(C)C[C@H](NC(=O)[C@H](Cc1c[nH]cn1)NC(=O)[C@@H](N)Cc1c[nH]cn1)C(=O)NCC(=O)NCC(=O)N[C@@H](C)C(=O)N[C@@H](CCCCN)C(=O)N[C@@H](CCC(N)=O)C(=O)N[C@@H](C)C(=O)NCC(=O)N[C@@H](CC(=O)O)C(=O)N[C@H](C(=O)O)C(C)C [γC-12, His-His-Leu-Gly-Gly-Ala-Lys-Gln-Ala-Gly-Asp-Val] (H-HHLGGAKQAGDV-OH)
- koff (purified human αIIbβ3; pH 7.4, read-out: average unbinding rate constant koff): 2.05 ± 0.59 s⁻¹
- average binding affinity constant (Kb), Kb = kon/koff (purified human αIIbβ3): (1.22 ± 0.61) × 10^12 cm^2/mol

Compound: cyclo (S,S)-L-lysyl-L-tyrosyl-glycyl-L-cystinyl-L-homoarginyl-glycyl-L-aspartyl-L-trytopanyl-L-prolyl-L-cystine [cHarGD]
- dissociation energy (αIIbβ3): 7 to 9 kcal/mol

Compound: cyclo[Arg-Gly-Asp-D-Phe-Lys(Cys)] (head to tail) [cRGDFK]
- average binding affinity constant (Kb), Kb = kon/koff (purified human αIIbβ3): (1.96 ± 0.65) × 10^12 cm^2/mol

Compound: fibrinogen (from UniProt P02671)
- Kd [1]: 100 nM
